This note sets out measurements from PMC3461514 (The Journal of Cell Biology, 2012).

The subject of one data set is HUVEC. The data set is described as follows: Immunofluorescence localization of HA-KRIT1 at EC-cell junctions. The settings on record: HA-tagged KRIT1 transfected HUVECs, 24 h, colocalization with VE-cadherin. It counts as cell-based, human. The method, boiled down:
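HUVECs in supplemented EC medium, nucleofected with HA-KRIT1 WT or L717,721A, plated on fibronectin-coated coverslips at ~90% confluence, grown 24 h; fixed 3.7% PFA 30 min, 0.2% Triton X-100 5 min, 10% goat serum block 1 h; mouse anti-HA plus rabbit anti-VE-cadherin 3 h RT, Alexa 488/568 secondaries 1 h; spinning-disk confocal, 40× oil, z-slices; ≥3 independent experiments.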

A further data set has as its system HUVECs. In words: Myosin light chain phosphorylation. The format is cell-based, human. The note with it: siRNA-resistant KRIT1 coexpressed with anti-KRIT1 siRNA in HUVECs, immunoblot. The method, boiled down: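 HUVECs were kept in supplemented EC medium and nucleofected with anti-KRIT1 siRNA, alone or together with cDNA for WT or L717,721A KRIT1. Phospho-myosin light chain was then assessed by immunoblotting.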
Background: In western blotting, separated proteins are transferred to a membrane and probed.

A further data set deals with KRIT1 FERM domain (Homo sapiens, UniProt O00522). It counts as binding. The settings on record: GFP-KRIT1 F123 from HEK293 cell lysates, immunoblot.
Another data set concerns zebrafish embryos. In words: Zebrafish dilated heart phenotype after San MO and cRNA coinjection. The format is in vivo, Danio rerio (zebrafish). The settings on record: 1 ng MO injected alone at one-cell stage, scored at 48 hpf.

Ends that are not written are not given here.

KRIT1 FERM domain, sequence (O00522 420-734 limits assumed): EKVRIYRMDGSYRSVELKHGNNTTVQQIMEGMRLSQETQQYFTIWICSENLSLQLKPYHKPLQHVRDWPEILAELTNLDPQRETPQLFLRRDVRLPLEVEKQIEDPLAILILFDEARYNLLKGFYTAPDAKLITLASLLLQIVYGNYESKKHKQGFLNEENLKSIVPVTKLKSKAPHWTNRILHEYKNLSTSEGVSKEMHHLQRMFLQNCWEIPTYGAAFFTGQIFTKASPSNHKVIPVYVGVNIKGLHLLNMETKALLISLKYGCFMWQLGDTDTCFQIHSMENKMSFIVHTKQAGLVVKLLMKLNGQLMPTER

As to “KRIT1: HA-tagged full-length wild-type human KRIT1 expressed in HUVECs”, the “localization at EC-cell junctions” value in the data set on HUVEC is listed as “localized at EC–cell junctions”. Further, in the data set on HUVECs, the “effect on increased myosin light chain phosphorylation caused by KRIT1 silencing” value is reported as “reversed this effect”. For “HEG1 C26 NAFA (SRHSCIFPGQYAPSAISDESRRRDYF; not fully specified)”, the KRIT1 binding entry with KRIT1 FERM domain was “no effect on KRIT1 binding”.

Turning to “5′-TTGAAGTCTCACTTTTGTCTCCATG-3′ (morpholino, further chemistry not given here) [San MO]”, the “heart dilation, zebrafish embryos” value in the data set on zebrafish embryos is recorded as 95%.
